# Counter-ions that a name gives are not always drawn. Marks after values point to notes of the source that are not given here.
# Key:
# rat M4 receptor = target: T1, rat M4 receptor (Rattus norvegicus, UniProt P08485); assay type: cell-based
# T1 sequence (P08485 1-478): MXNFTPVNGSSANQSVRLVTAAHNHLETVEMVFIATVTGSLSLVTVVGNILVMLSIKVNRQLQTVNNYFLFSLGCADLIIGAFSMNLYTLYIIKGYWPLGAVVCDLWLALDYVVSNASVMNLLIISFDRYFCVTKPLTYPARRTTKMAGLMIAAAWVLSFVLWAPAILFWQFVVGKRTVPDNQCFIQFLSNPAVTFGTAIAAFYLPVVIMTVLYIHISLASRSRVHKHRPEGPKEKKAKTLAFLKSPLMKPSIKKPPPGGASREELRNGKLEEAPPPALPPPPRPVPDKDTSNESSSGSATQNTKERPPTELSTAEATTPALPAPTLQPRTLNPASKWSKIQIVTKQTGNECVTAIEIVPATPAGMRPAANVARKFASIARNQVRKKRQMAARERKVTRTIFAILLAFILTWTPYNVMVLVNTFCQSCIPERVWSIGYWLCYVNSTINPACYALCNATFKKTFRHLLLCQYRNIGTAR
# wild-type mice [1] = assay: MK-801-induced hyperlocomotion in wild-type mice; assay type: in vivo, mouse; settings: IP
# In short: (§1)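 Wild-type and M4 KO mice were habituated 90 min in a photobeam open field. They then received vehicle (10% Tween 80 IP), followed 30 min later by saline or MK-801 IP, and activity was recorded for 120 min. Distance traveled was binned per 5 min. Totals covered t = 120 to 240 min and were analyzed by ANOVA with Bonferroni post hoc tests.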
# M4 KO mice [2] = assay: MK-801-induced hyperlocomotion in M4 KO mice; assay type: in vivo, mouse; settings: IP, lowest significant dose
# In short: as §1
# wild-type mice [3] = assay: Touchscreen pairwise visual discrimination task, wild-type mice; assay type: in vivo, mouse
# In short: (§2)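 Mice aged 8–11 weeks were held at ~85% free-feeding weight, with water freely available. They were trained on touchscreen nosepoke discrimination (60 trials or 60 min) to ≥85% accuracy on 3 consecutive days. Next day: vehicle (10% Tween 80 IP) or test compound (3–30 mg/kg IP) 60 min pre-test, then saline or MK-801 (0.1–0.3 mg/kg IP) 30 min later. Mice were retested drug-free 24 h later. Analysis: ANOVA with Bonferroni tests.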
# M4 KO mice [4] = assay: Touchscreen pairwise visual discrimination task, M4 KO mice; assay type: in vivo, mouse; settings: M4 KO
# In short: as §2
# wild-type mice [5] = assay: Contextual fear conditioning, four-shock, MK-801-induced deficit; assay type: in vivo, mouse; settings: MK-801 0.1–0.3 mg/kg prior to the four-shock conditioning trial
# In short: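 Subjects were wild-type and M4 KO mice, 8–11 weeks old, handled for 3 days and saline-injected 1 day before conditioning. Vehicle (10% Tween 80 in water, IP) or test compound (3–10 mg/kg IP) was given 30 min before saline or MK-801 (0.1–0.3 mg/kg IP). Mice entered the chamber 30 min later for a four-shock conditioning trial. Percent freezing was scored 24 h later, drug-free.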
# wild-type mice [6] = assay: Modified Irwin neurological test battery; assay type: in vivo, mouse; settings: 1 mg/kg
# [7] = potentiation of an EC20 concentration of ACh, CHO cells
smiles,measurement,setting,value
COc1nc2sc(C(=O)NC3CC3)c(N)c2c(C)c1Cl [LY2033298],%AChmax,rat M4 receptor; maximum response as % of the Emax of ACh,67%
same,EC50,rat M4 receptor; [7],646 nM
same,pEC50,rat M4 receptor; [7],6.19 ± 0.03
"C[C@]12N[C@H](Cc3ccccc31)c1ccccc12 [MK-801, (5S,10R)-(+)-5-methyl-10,11-dihydro-5H-dibenzo[a,d]cyclohepten-5,10-imine maleate, reference compound]",dose with significant effect on locomotor activity,wild-type mice [1],3 mg/kg
same,dose with significant effect on locomotor activity,M4 KO mice [2],0.18 mg/kg
same,response accuracy on the test day,wild-type mice [3]; 0.3 mg/kg MK-801 (vehicle group 92%),63%
same,correct reward collection latency,wild-type mice [3]; vehicle + MK-801 0.10 mg/kg IP,1.32 ± 0.15 s
same,correct touch latency,wild-type mice [3]; vehicle + MK-801 0.10 mg/kg IP,2.95 ± 0.57 s
same,time to complete 60 trials,wild-type mice [3]; vehicle + MK-801 0.10 mg/kg IP,1004 ± 124.3 s
same,correct reward collection latency,wild-type mice [3]; vehicle + MK-801 0.30 mg/kg IP,5.58 ± 2.58 s
same,correct touch latency,wild-type mice [3]; vehicle + MK-801 0.30 mg/kg IP,8.65 ± 1.99 s
same,time to complete 60 trials,wild-type mice [3]; vehicle + MK-801 0.30 mg/kg IP,1118 ± 139.2 s
same,response accuracy on the test day,M4 KO mice [4]; MK-801 alone (vehicle 91%),73%
same,correct reward collection latency,M4 KO mice [4]; vehicle + MK-801 0.30 mg/kg IP,1.54 ± 0.15 s
same,correct touch latency,M4 KO mice [4]; vehicle + MK-801 0.30 mg/kg IP,8.76 ± 2.19 s
same,time to complete 60 trials,M4 KO mice [4]; vehicle + MK-801 0.30 mg/kg IP,1264 ± 280.5 ^f s
same,acquisition of contextual fear conditioning (percent freezing),wild-type mice [5],dose-dependently impaired
"O=C1CCCN1CC#CCN1CCCC1 [oxotremorine, oxotremorine sesquifumarate, reference compound]",autonomic function and somatomotor deficits,wild-type mice [6],induced time-dependent changes in autonomic function
